Reference: ChEMBL document CHEMBL4325897, “Discovery, synthesis of novel fusidic acid derivatives possessed amino-terminal groups at the 3-hydroxyl position with anticancer activity” (Eur J Med Chem, 2019)

Key:
HeLa [1] = test: Cytotoxicity against human HeLa cells assessed as cell viability at 5 uM after 72 hrs by MTT assay relative to control; assay type: functional; conditions: read-out: Activity
Procedure, shortened: (§1)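 Cells grown in DMEM with 10% heat-inactivated FCS and penicillin/streptomycin at 37 °C, 5% CO2, and used in log phase. Seeded in 96-well plates and exposed to compounds at 5 μM and 1.5 μM for 72 h. MTT added, formazan dissolved in DMSO, OD read at 570 nm, and survival rate calculated. Average of at least three independent experiments.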

[2] = Cytotoxicity against human KBV cells assessed as cell viability at 5 uM after 72 hrs by MTT assay relative to control; assay type: functional; conditions: read-out: Activity; procedure, shortened: as §1
[3] = Cytotoxicity against human KBV cells assessed as cell viability at 1.5 uM after 72 hrs by MTT assay relative to control; assay type: functional; conditions: read-out: Activity; procedure, shortened: as §1
HeLa [4] = test: Cytotoxicity against human HeLa cells assessed as cell viability at 1.5 uM after 72 hrs by MTT assay relative to control; assay type: functional; conditions: read-out: Activity; procedure, shortened: as §1
MKN-45 [5] = test: Cytotoxicity against human MKN45 cells assessed as cell viability at 5 uM after 72 hrs by MTT assay relative to control; assay type: functional; conditions: MKN-45, 72 h, read-out: Activity; procedure, shortened: as §1
U-87 MG [6] = test: Cytotoxicity against human U87 cells assessed as cell viability at 1.5 uM after 72 hrs by MTT assay relative to control; assay type: functional, U-87MG ATCC; conditions: read-out: Activity; procedure, shortened: as §1
MKN-45 [7] = test: Cytotoxicity against human MKN45 cells assessed as cell viability at 1.5 uM after 72 hrs by MTT assay relative to control; assay type: functional; conditions: MKN-45, 72 h, read-out: Activity; procedure, shortened: as §1
U-87 MG [8] = test: Cytotoxicity against human U87 cells assessed as cell viability at 5 uM after 72 hrs by MTT assay relative to control; assay type: functional, U-87MG ATCC; conditions: read-out: Activity; procedure, shortened: as §1

SMILES | viability at 5 µM (HeLa [1]) | viability at 5 µM [2] | viability at 1.5 µM [3] | viability at 1.5 µM (HeLa [4]) | viability at 5 µM (MKN-45 [5]) | viability at 1.5 µM (U-87 MG [6]) | viability at 1.5 µM (MKN-45 [7]) | viability at 5 µM (U-87 MG [8])
CC(=O)O[C@H]1C[C@@]2(C)[C@@H](C[C@@H](O)[C@H]3[C@@]4(C)CC[C@@H](OC(=O)CCCCCCCN)[C@@H](C)[C@@H]4CC[C@@]32C)/C1=C(\CCC=C(C)C)C(=O)OCc1ccccc1 | 19% | 11% | 83% | 99% | 4% | 116% | 16% | 10%
CC(=O)O[C@H]1C[C@@]2(C)[C@@H](C[C@@H](O)[C@H]3[C@@]4(C)CC[C@@H](OC(=O)c5nccnc5C(=O)O)[C@@H](C)[C@@H]4CC[C@@]32C)/C1=C(\CCC=C(C)C)C(=O)OCc1ccccc1 | 69% | 108% | 86% | 76% | 87% | 88% | 95% | 90%
CC(=O)O[C@H]1C[C@@]2(C)[C@@H](C[C@@H](O)[C@H]3[C@@]4(C)CC[C@@H](OC(=O)CCCN)[C@@H](C)[C@@H]4CC[C@@]32C)/C1=C(\CCC=C(C)C)C(=O)OCc1ccccc1 | 23% | 13% | 98% | 101% | 6% | 10% | 90% | 9%
CC(=O)O[C@H]1C[C@@]2(C)[C@@H](C[C@@H](O)[C@H]3[C@@]4(C)CC[C@@H](OC(=O)CCCCCCCCCCN)[C@@H](C)[C@@H]4CC[C@@]32C)/C1=C(\CCC=C(C)C)C(=O)OCc1ccccc1 | 19% | 9% | 93% | 100% | 5% | 49% | 96% | 10%
CC(=O)O[C@H]1C[C@@]2(C)[C@@H](C[C@@H](O)[C@H]3[C@@]4(C)CC[C@@H](OC(=O)CCC(=O)N5CCN(C)CC5)[C@@H](C)[C@@H]4CC[C@@]32C)/C1=C(\CCC=C(C)C)C(=O)OCc1ccccc1 | 47% | 71% | 82% | 70% | 75% | 87% | 81% | 88%
CC(=O)O[C@H]1C[C@@]2(C)[C@@H](C[C@@H](O)[C@H]3[C@@]4(C)CC[C@@H](OC(=O)C(N)CC(C)C)[C@@H](C)[C@@H]4CC[C@@]32C)/C1=C(\CCC=C(C)C)C(=O)OCc1ccccc1 (some centres undefined) | 22% | 83% | 96% | 99% | 92% | 106% | 95% | 111%
CC(=O)O[C@H]1C[C@@]2(C)[C@@H](C[C@@H](O)[C@H]3[C@@]4(C)CC[C@@H](OC(=O)c5ccccc5C(=O)n5cccn5)[C@@H](C)[C@@H]4CC[C@@]32C)/C1=C(\CCC=C(C)C)C(=O)OCc1ccccc1 | 82% | 79% | 85% | 90% | 96% | 90% | 101% | 87%
CC(=O)O[C@H]1C[C@@]2(C)[C@@H](C[C@@H](O)[C@H]3[C@@]4(C)CC[C@@H](OC(=O)CCC(=O)n5cccn5)[C@@H](C)[C@@H]4CC[C@@]32C)/C1=C(\CCC=C(C)C)C(=O)OCc1ccccc1 | 71% | 80% | 77% | 75% | 83% | 87% | 88% | 83%
